In brackets after ≈: the same amount, converted by molar mass.
How the values were obtained:
Ca9-22 = assay: Cytotoxicity against human Ca9-22 cells by MTT assay; format: functional, cell-based
MDA-MB-231 = assay: Cytotoxicity against human MDA-MB-231 cells by MTT assay; format: functional, cell-based
MCF7 = assay: Cytotoxicity against human MCF7 cells by MTT assay; format: functional, cell-based
A549 = assay: Cytotoxicity against human A549 cells by MTT assay; format: functional, cell-based
[1] = Cytotoxicity against human Hep3B cells by MTT assay; format: functional, cell-based, Hep 3B2
HepG2 = assay: Cytotoxicity against human HepG2 cells by MTT assay; format: functional, cell-based
[2] = Cytotoxicity against human neutrophils assessed as increase in LDH level relative to control; format: cell-based; details: neutrophil
How it was run: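 Lysed-cell reference made with 0.1% Triton X-100, 30 min at 37 °C. LDH in the cell-free medium was measured with a commercial kit. Result given as a percentage of total LDH release.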

[3] = Antiinflammatory activity in human neutrophils assessed as inhibition of FMLP/CB-induced superoxide anion generation incubated for 5 mins prior to FMLP/CB-challenge measured after 10 mins by spectrophotometry; format: functional, cell-based; details: Neutrophil
How it was run: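 Neutrophils isolated by dextran sedimentation and Ficoll centrifugation. Cells were given 0.5 mg/mL ferricytochrome c and 1 mM Ca2+ and equilibrated at 37 °C for 2 min. They were then exposed to drug for 5 min and to cytochalasin B (1 μg/mL) for 3 min, then activated with fMLP (100 nM) for 10 min. Read-out was SOD-inhibitable ferricytochrome c reduction at 550 nm, monitored continuously. Mean ± SEM, n = 3.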

[4] = Antiinflammatory activity in human neutrophils assessed as inhibition of FMLP/CB-induced elastase release at 10 ug/mL incubated for 5 mins prior to FMLP/CB-challenge by spectrophotometry; format: functional; details: Neutrophil
How it was run: (§1)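 Neutrophils isolated from human blood by dextran sedimentation and Ficoll centrifugation, used at 6 × 10^5/mL with MeO-Suc-Ala-Ala-Pro-Val-p-nitroanilide (100 μM). Equilibrated 2 min at 37 °C, compound added for 5 min, then activated with fMLP (100 nM)/CB (0.5 μg/mL). Absorbance at 405 nm monitored continuously. Initial elastase release rate expressed as % of the fMLP/CB-activated DMSO control. PMSF positive control; mean ± SEM, n = 3.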

[5] = Antiinflammatory activity in human neutrophils assessed as inhibition of FMLP/CB-induced elastase release incubated for 5 mins prior to FMLP/CB-challenge by spectrophotometry; format: functional, cell-based; details: Neutrophil; how it was run: as §1
Neutrophil = assay: Ratio of PMSF IC50 to compound IC50 for antiinflammatory activity assessed as inhibition of elastase release in human neutrophils; format: functional
[6] = Antiinflammatory activity in human neutrophils assessed as inhibition of FMLP/CB-induced superoxide anion generation at 10 ug/mL incubated for 5 mins prior to FMLP/CB-challenge measured after 10 mins by spectrophotometry; format: functional; details: Neutrophil
How it was run: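 Human neutrophils isolated by dextran sedimentation and Ficoll centrifugation, supplemented with ferricytochrome c (0.5 mg/mL) and Ca2+ (1 mM). Equilibrated 2 min at 37 °C, compound added for 5 min, then cytochalasin B (1 μg/mL) for 3 min, then fMLP (100 nM) for 10 min. SOD-inhibitable ferricytochrome c reduction followed at 550 nm with stirring. Expressed as % of fMLP/CB-activated response. DPI positive control; mean ± SEM, n = 3.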

Row | SMILES | IC50 (Ca9-22) | IC50 (MDA-MB-231) | IC50 (MCF7) | IC50 (A549) | IC50 [1] | IC50 (HepG2) | Activity [2] | IC50 [3] | inhibition at 10 µg/mL [4] | IC50 [5] | Ratio IC50 (Neutrophil) | inhibition at 10 µg/mL [6]
1 | C[C@H]1CC[C@]2(OC1)O[C@H]1C[C@H]3[C@@H]4CC=C5C[C@@H](O[C@@H]6O[C@H](CO)[C@@H](O)[C@H](O)[C@H]6O[C@@H]6O[C@@H](C)[C@H](O)[C@@H](O)[C@H]6O)CC[C@]5(C)[C@H]4CC[C@]3(C)[C@H]1[C@H]2C | 2.95 µg/mL (≈ 4.08 µM) | 6.12 µg/mL (≈ 8.47 µM) | 4.78 µg/mL (≈ 6.61 µM) | 3.09 µg/mL (≈ 4.27 µM) | 2.95 µg/mL (≈ 4.08 µM) | 2.22 µg/mL (≈ 3.07 µM) | – | – | – | – | – | –
2 | C[C@H]1CC[C@@]2(OC1)O[C@H]1C[C@H]3[C@@H]4CC[C@H]5C[C@@H](O[C@@H]6O[C@H](CO)[C@@H](O[C@@H]7O[C@@H](C)[C@H](O)[C@@H](O)[C@H]7O)[C@H](O)[C@H]6O[C@@H]6O[C@@H](C)[C@H](O)[C@@H](O)[C@H]6O)CC[C@]5(C)[C@H]4CC[C@]3(C)[C@H]1[C@@H]2C | 6.76 µg/mL (≈ 7.76 µM) | 8.04 µg/mL (≈ 9.23 µM) | 11.6 µg/mL (≈ 13.3 µM) | 7.27 µg/mL (≈ 8.35 µM) | 3.32 µg/mL (≈ 3.81 µM) | 5.33 µg/mL (≈ 6.12 µM) | Toxic | 2.84 µg/mL (≈ 3.26 µM) | 38.9% | – | – | –
3 | C[C@H]1CC[C@@]2(OC1)O[C@H]1C[C@H]3[C@@H]4CC=C5C[C@@H](O[C@@H]6O[C@H](CO)[C@@H](O)[C@H](O)[C@H]6O[C@@H]6O[C@@H](C)[C@H](O)[C@@H](O)[C@H]6O)CC[C@]5(C)[C@H]4CC[C@]3(C)[C@H]1[C@@H]2C | 4.51 µg/mL (≈ 6.24 µM) | 7.25 µg/mL (≈ 10 µM) | 5.84 µg/mL (≈ 8.08 µM) | 4.26 µg/mL (≈ 5.89 µM) | 6.98 µg/mL (≈ 9.66 µM) | 6.48 µg/mL (≈ 8.96 µM) | – | – | – | – | – | –
4 | C[C@H]1CC[C@@]2(OC1)O[C@H]1C[C@H]3[C@@H]4CC=C5C[C@@H](O[C@@H]6O[C@H](CO)[C@@H](O[C@@H]7O[C@@H](C)[C@H](O)[C@@H](O)[C@H]7O)[C@H](O)[C@H]6O[C@@H]6O[C@@H](C)[C@H](O)[C@@H](O)[C@H]6O)CC[C@]5(C)[C@H]4CC[C@]3(C)[C@H]1[C@@H]2C | 3.77 µg/mL (≈ 4.34 µM) | 5.84 µg/mL (≈ 6.72 µM) | 8.84 µg/mL (≈ 10.2 µM) | 4.09 µg/mL (≈ 4.71 µM) | 2.87 µg/mL (≈ 3.3 µM) | 6.44 µg/mL (≈ 7.41 µM) | Toxic | 1.62 µg/mL (≈ 1.86 µM) | – | 4.04 µg/mL (≈ 4.65 µM) | 5 | –
5 | CC[C@H](CC[C@@H](C)[C@H]1CC[C@H]2[C@@H]3C(O)C=C4C[C@@H](O[C@@H]5O[C@H](CO)[C@@H](O)[C@H](O)[C@H]5O)CC[C@]4(C)[C@H]3CC[C@]12C)C(C)C (some centres not stated) | > 20 µg/mL | > 20 µg/mL | > 20 µg/mL | > 20 µg/mL | > 20 µg/mL | > 20 µg/mL | – | – | – | – | – | –
6 | C[C@@H]1CC[C@]2(OC1)O[C@H]1C[C@H]3[C@@H]4CC=C5C[C@@H](O[C@@H]6O[C@H](CO)[C@@H](O[C@@H]7O[C@@H](C)[C@H](O)[C@@H](O)[C@H]7O)[C@H](O)[C@H]6O)CC[C@]5(C)[C@H]4CC[C@]3(C)[C@H]1[C@H]2C [BORASSOSIDE D] | > 20 µg/mL | > 20 µg/mL | > 20 µg/mL | > 20 µg/mL | > 20 µg/mL | > 20 µg/mL | – | – | – | – | – | –
7 | C[C@H]1CC[C@]2(OC1)O[C@H]1C[C@H]3[C@@H]4CC=C5C[C@@H](O[C@@H]6O[C@H](CO)[C@@H](O[C@@H]7O[C@@H](C)[C@H](O)[C@@H](O)[C@H]7O)[C@H](O)[C@H]6O[C@@H]6O[C@@H](C)[C@H](O)[C@@H](O)[C@H]6O)CC[C@]5(C)[C@H]4CC[C@]3(C)[C@H]1[C@H]2C [BORASSOSIDE E] | 2.33 µg/mL (≈ 2.68 µM) | 2.75 µg/mL (≈ 3.16 µM) | 2.61 µg/mL (≈ 3 µM) | 2.34 µg/mL (≈ 2.69 µM) | 2.03 µg/mL (≈ 2.34 µM) | 1.83 µg/mL (≈ 2.11 µM) | Toxic | 0.62 µg/mL (≈ 0.713 µM) | – | 111 µg/mL (≈ 128 µM) | – | –
8 | c1ccc2c(c1)[I+]c1ccccc1-2 [DIPHENYLENEIODONIUM] | – | – | – | – | – | – | – | 0.22 µg/mL | – | – | – | –
9 | COc1cccc2c1C(=O)c1c(O)c3c(c(O)c1C2=O)C[C@@](O)(C(=O)CO)C[C@@H]3O[C@H]1C[C@H](N)[C@H](O)[C@H](C)O1 [DOXORUBICIN] | 0.31 µg/mL (≈ 0.57 µM) | 1.39 µg/mL (≈ 2.56 µM) | 0.8 µg/mL (≈ 1.47 µM) | 1.4 µg/mL (≈ 2.58 µM) | 1.31 µg/mL (≈ 2.41 µM) | – | – | – | – | – | – | –
10 | O=C(/C=C/c1ccc(O)cc1)NCCc1ccc(O)cc1 [N-P-COUMAROYL TYRAMINE] | 12.3 µg/mL (≈ 43.3 µM) | > 20 µg/mL | > 20 µg/mL | 15.2 µg/mL (≈ 53.7 µM) | 11.2 µg/mL (≈ 39.6 µM) | 9.57 µg/mL (≈ 33.8 µM) | Non-toxic | – | -0.17% | – | – | 23.2%
11 | O=S(=O)(F)Cc1ccccc1 [PHENYLMETHYLSULFONYLFLUORIDE] | – | – | – | – | – | – | – | – | – | 22.8 µg/mL (≈ 131 µM) | – | –
12 | CC[C@H](CC[C@@H](C)[C@H]1CC[C@H]2[C@@H]3CC=C4C[C@@H](O[C@@H]5O[C@H](CO)[C@@H](O)[C@H](O)[C@H]5O)CC[C@]4(C)[C@H]3CC[C@]12C)C(C)C [SITOGLUSIDE] | > 20 µg/mL | > 20 µg/mL | > 20 µg/mL | > 20 µg/mL | > 20 µg/mL | > 20 µg/mL | – | – | 1.58% | – | – | 24.9%
13 | C/C(=C\CO)CC[C@@H]1[C@@]2(C)CC[C@H](O[C@@H]3O[C@H](CO)[C@@H](O)[C@H](O)[C@H]3O)C(C)(C)[C@@H]2CC[C@]1(C)O [TRICALYSIOSIDE U] | > 20 µg/mL | > 20 µg/mL | > 20 µg/mL | > 20 µg/mL | > 20 µg/mL | > 20 µg/mL | – | – | – | – | – | –
